Results as given in ChEMBL document CHEMBL1136932, “Discovery, SAR, and pharmacokinetics of a novel 3-hydroxyquinolin-2(1H)-one series of potent D-amino acid oxidase (DAAO) inhibitors” (J Med Chem, 2009).
Values belong to the compound of their own block, whether it stands above or below them. Active and inactive are the calls of the source. No cut-off for these calls is given here.

Legend:
[1] = Displacement of [3H]glycine from NMDA receptor at 10 uM
D-aspartate oxidase = target: T1, D-aspartate oxidase (Homo sapiens, UniProt Q99489); assay: Inhibition of human recombinant DDO expressed in sf9 insect cells assessed as degradation of D-aspartic acid by fluorescence assay
T1 sequence (Q99489 whole entry): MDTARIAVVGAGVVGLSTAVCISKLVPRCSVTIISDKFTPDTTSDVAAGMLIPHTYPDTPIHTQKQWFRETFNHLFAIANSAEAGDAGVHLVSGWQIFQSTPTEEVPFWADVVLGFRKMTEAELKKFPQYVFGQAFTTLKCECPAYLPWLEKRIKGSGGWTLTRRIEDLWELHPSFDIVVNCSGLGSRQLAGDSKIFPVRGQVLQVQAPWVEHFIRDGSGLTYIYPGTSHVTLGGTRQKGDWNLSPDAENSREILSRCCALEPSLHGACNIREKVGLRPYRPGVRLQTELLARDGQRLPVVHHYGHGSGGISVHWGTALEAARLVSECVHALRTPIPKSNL

[2] = Dissociation constant, pKa of the compound; type: physicochemical
Rattus norvegicus = assay: Volume of distribution in Sprague-Dawley CD rat at 3 mg/kg, po and 1 mg/kg, iv; type: ADME, organism-based; conditions: in vivo
[3] = Half life in Sprague-Dawley CD rat at 3 mg/kg, po and 1 mg/kg, iv; type: ADME, organism-based; conditions: in vivo
[4] = Clearance in Sprague-Dawley CD rat plasma at 3 mg/kg, po and 1 mg/kg, iv; type: ADME, organism-based
[5] = Cmax in Sprague-Dawley CD rat at 3 mg/kg, po; type: ADME, organism-based; parameters: dose 3 mg/kg, route oral; conditions: in vivo
[6] = Oral bioavailability in Sprague-Dawley CD rat at 3 mg/kg; type: ADME, organism-based; conditions: in vivo
[7] = Ratio of drug level in brain to plasma in 129/SVEV mouse at 10 mg/kg, sc after 4 hrs; conditions: read-out: BPR
D-amino-acid oxidase = D-amino-acid oxidase (Rattus norvegicus, UniProt O35078); assay: Inhibition of rat recombinant DAAO expressed in sf9 insect cells assessed as degradation of D-serine by fluorescence assay
[8] = Fraction unbound in Sprague-Dawley CD rat brain at 56 mg/kg, sc after 4 hrs; type: ADME, organism-based; parameters: dose 56 mg/kg, route subcutaneous
Brain [9] = assay: Free drug level in 129/SVEV mouse brain at 10 mg/kg, sc after 4 hrs; conditions: in vivo
Brain [10] = assay: Free drug level in Sprague-Dawley CD rat brain at 56 mg/kg, sc after 4 hrs; type: ADME, organism-based; parameters: dose 56 mg/kg, route subcutaneous; conditions: in vivo
[11] = Ratio of drug level in brain to plasma in Sprague-Dawley CD rat at 56 mg/kg, sc after 4 hrs; type: ADME, organism-based; parameters: dose 56 mg/kg, route subcutaneous; conditions: read-out: BPR
Mus musculus = assay: Elevation of D-serine level in 129/SVEV mouse cerebellum at 10 mg/kg, sc after 4 hrs by LC/MS-MS analysis; type: functional, organism-based; parameters: dose 10 mg/kg
Outline: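 Male rats (1-2 mL/kg) or male mice (10 mL/kg) received compound or vehicle sc in 5% DMSO/5% Cremophor EL/90% saline. At 4 h, cerebella were taken under CO2 anesthesia, homogenized in 3 volumes PBS and extracted with 16 volumes acetonitrile, and the supernatant was dried.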

Sequence of D-amino-acid oxidase (O35078 whole entry): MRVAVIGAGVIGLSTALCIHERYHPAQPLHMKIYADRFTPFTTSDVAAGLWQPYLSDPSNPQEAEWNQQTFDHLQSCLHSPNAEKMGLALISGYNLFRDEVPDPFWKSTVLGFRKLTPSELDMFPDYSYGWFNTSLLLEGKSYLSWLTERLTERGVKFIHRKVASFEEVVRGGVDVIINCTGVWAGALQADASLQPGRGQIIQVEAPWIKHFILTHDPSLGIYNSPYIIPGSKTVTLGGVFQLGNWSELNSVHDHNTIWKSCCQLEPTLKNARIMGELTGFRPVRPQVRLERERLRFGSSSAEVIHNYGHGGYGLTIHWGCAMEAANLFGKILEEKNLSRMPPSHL

inhibition [1]: < 50%
IC50 (D-aspartate oxidase): 64 µM
Structure (SMILES): O=c1[nH]c2cccc(F)c2cc1O

Vd (Rattus norvegicus): 2.3 L/kg
half-life [3]: 0.9 h
inhibition [1]: < 50%
clearance [4]: 72 mL/min/kg
Cmax [5]: 216 ng/mL
bioavailability [6]: 44%
Structure (SMILES): O=c1[nH]c2ccc(F)cc2cc1O

IC50 (D-aspartate oxidase): > 50 µM
Structure (SMILES): O=c1[nH]c2ccc(Cl)cc2cc1O

inhibition [1]: < 50%
Structure (SMILES): O=c1[nH]c2c(F)cccc2cc1O

IC50 (D-aspartate oxidase): 21.5 µM
Structure (SMILES): Cc1ccc2cc(O)c(=O)[nH]c2c1

Vd (Rattus norvegicus): 10.8 L/kg
fraction unbound at 4 h [8]: 0.22
inhibition [1]: 29%
Drug uptake (Brain [9]): 15 nM
Drug uptake (Brain [10]): 670 nM
Kp at 4 h [7]: 2
Kp at 4 h [11]: 0.7
pKa [2]: 8.7
clearance [4]: 46 mL/min/kg
Cmax [5]: 5.5 ng/mL
bioavailability [6]: 0.9%
Structure (SMILES): O=c1[nH]c2ccccc2cc1O

Vd (Rattus norvegicus): 1.2 L/kg
half-life [3]: 5.4 h
inhibition [1]: < 50%
IC50 (D-aspartate oxidase): 22.4 µM
clearance [4]: 15 mL/min/kg
Cmax [5]: 754 ng/mL
bioavailability [6]: 38%
Structure (SMILES): O=c1[nH]c2cc(F)ccc2cc1O

Continued, compound first:

Structure (SMILES): Oc1noc2cc(Cl)ccc12
pKa [2]: 4

Structure (SMILES): CCc1cccc2[nH]c(=O)c(O)cc12
inhibition [1]: < 50%

Structure (SMILES): O=c1[nH]c2ncccc2cc1O
inhibition [1]: < 50%
IC50 (D-aspartate oxidase): > 7.64 µM

Structure (SMILES): Cc1cccc2cc(O)c(=O)[nH]c12
IC50 (D-aspartate oxidase): 31.6 µM

Structure (SMILES): Cc1cc(C(=O)O)n[nH]1
pKa [2]: 4

Structure (SMILES): O=C(O)c1cc2occc2[nH]1
IC50 (D-aspartate oxidase): > 19.5 µM
Kp at 4 h [7]: 0.8
IC50 (D-amino-acid oxidase): 0.424 µM
pKa [2]: 4

Structure (SMILES): O=c1[nH]c2cccc(Cl)c2cc1O
inhibition [1]: < 50%
IC50 (D-aspartate oxidase): 206 µM
IC50 (D-amino-acid oxidase): 0.04 µM

Structure (SMILES): CCc1cccc2cc(O)c(=O)[nH]c12
IC50 (D-aspartate oxidase): > 50 µM

Structure (SMILES): O=c1[nH]c2ccncc2cc1O
IC50 (D-aspartate oxidase): > 36 µM

Structure (SMILES): O=c1[nH]c2ncc(F)c(Cl)c2cc1O
Activity (Mus musculus): Active
Drug uptake (Brain [9]): 12 nM
Kp at 4 h [7]: 0.1

Structure (SMILES): O=c1[nH]c2cnccc2cc1O
IC50 (D-aspartate oxidase): > 50 µM

Structure (SMILES): Cc1cccc2[nH]c(=O)c(O)cc12
inhibition [1]: < 50%

Structure (SMILES): O=c1[nH]c2c(Cl)cccc2cc1O
IC50 (D-aspartate oxidase): > 43.4 µM

Structure (SMILES): O=c1[nH]c2nccnc2cc1O
IC50 (D-aspartate oxidase): > 50 µM

Structure (SMILES): O=c1[nH]c2cccnc2cc1O
IC50 (D-aspartate oxidase): > 50 µM

Structure (SMILES): Cc1c(O)c(=O)[nH]c2ccccc12
IC50 (D-aspartate oxidase): 32.3 µM
